Published values collected from several papers.
FLT3 D835Y: Receptor-type tyrosine-protein kinase FLT3 (FLT3, Homo sapiens, UniProt P36888, D835Y)
FLT3 N841I: Receptor-type tyrosine-protein kinase FLT3 (FLT3, Homo sapiens, UniProt P36888, N841I)
FLT3 D835V/ITD: Receptor-type tyrosine-protein kinase FLT3 (FLT3, Homo sapiens, UniProt P36888, D835V/ITD)
FLT3: Receptor-type tyrosine-protein kinase FLT3 (FLT3, Homo sapiens, UniProt P36888)

c1cnn2ncc(-c3ccnc(N4CCC45COC5)n3)c2c1 — remaining binding (FLT3 D835Y; binding; 1 µM): 62%
CCCOc1ccc(OC)c(F)c1C(=O)c1ccc(C(=O)N[C@@H]2CNC[C@H]2NC(=O)c2ccc3[nH]ncc3c2)cc1 — remaining activity (FLT3 D835Y; enzyme activity; inhibitor; 10 µM): 12%
CC(C)CC(=O)N1CCc2nc(-c3ccc(Br)cc3)nc(N(C)Cc3ccccc3)c2C1 — remaining binding (FLT3 N841I; cell-free assay; competition with immobilised ligand; 0.1 µM): 100%
Nc1ncnc2occ(-c3ccc(NC(=O)Nc4cc(C(F)(F)F)ccc4F)cc3)c12 — remaining signal (Receptor-type tyrosine-protein kinase FLT3 (FLT3, Homo sapiens, UniProt P36888, R834Q); cell-free assay; inhibitor; 20 µM): 0%
O=C1NC(c2ccccn2)Sc2ccccc21 (centres unmarked) — remaining binding (FLT3 D835V/ITD; cell-free assay; competition with immobilised ligand; 1 µM): 83%
COc1ccnn2ncc(-c3ccnc(N(C)C)n3)c12 — remaining binding (FLT3; binding; 1 µM): 100%
CC(C)(O)[C@H]1CC[C@H](Nc2ccc3ncc(-c4cccc(C(F)(F)F)c4)n3n2)CC1 — remaining activity (FLT3; enzyme activity; inhibitor; 1 µM): 6.31%
F[C@@H]1CCN(c2nccc(-c3cnn4ncccc34)n2)C1 — remaining binding (FLT3; binding; 1 µM): 81%
O=C(c1ccc(Nc2ncc(Cl)c(-c3ccc(Cl)s3)n2)cc1)N1CCC(N2CCCC2)CC1 — remaining binding (FLT3 D835Y; binding; competition with immobilised ligand; 1 µM): 1.1%
O=C(NCCCC1CCCCC1)c1ccc(CNC(=O)c2cnn(-c3ccccc3)c2C(F)(F)F)cc1 — remaining binding (Receptor-type tyrosine-protein kinase FLT3, autoinhibited (FLT3, Homo sapiens, UniProt P36888); cell-free assay; competition with immobilised ligand; 0.1 µM): 100%
Cc1sc(C(=O)NC2COC2)cc1-n1cc(NC(=O)Nc2c(F)cccc2Cl)cn1 — remaining activity (FLT3; enzyme activity; inhibitor; 10 µM): 69.1%
O=C(c1ccc(Nc2nccc(-c3cc4ccccc4s3)n2)cc1)N1CCC(N2CCCC2)CC1 — remaining binding (FLT3 D835V/ITD; binding; competition with immobilised ligand; 1 µM): 8.3%
CN(C)c1nccc(-c2cnc3ncccn23)n1 — remaining binding (FLT3 D835Y; binding; 1 µM): 78%
O=C(c1ccc(Nc2ncc(Cl)c(-c3cc4ccccc4s3)n2)cc1)N1CCC(N2CCCC2)CC1 — remaining binding (Receptor-type tyrosine-protein kinase FLT3 (FLT3, Homo sapiens, UniProt P36888, ITD); binding; competition with immobilised ligand; 1 µM): 6.2%
CCN(CC)CCNC(=O)c1c(C)[nH]c(/C=C2\C(=O)Nc3ccc(F)cc32)c1C — remaining activity (FLT3; enzyme activity; inhibitor; 1 µM): 1%
COc1ccc2cc(OCC3(C(=O)O)CN(C(=O)c4ccc(F)cc4)C3)ccc2c1 — remaining binding (FLT3; cell-free assay; competition with immobilised ligand; 1 µM): 97%
COc1ccc(COc2ccc(Cc3cnc(N)nc3N)cc2OC)cc1 — remaining signal (FLT3; cell-free assay; 0.5 µM): 103%
N#Cc1ccc(Nc2ccc3[nH]c(=O)[nH]c3c2)c(Cl)c1 — remaining binding (FLT3 D835Y; cell-free assay; competition with immobilised ligand; 1 µM): 94%
N[C@H]1CCN(c2nccc(-c3cnn4ncccc34)n2)C1 — remaining binding (FLT3 D835Y; binding; 1 µM): 97%
O=C(Nc1cccnn1)N1CC(C/C=C/c2cncc(Oc3ccc(C(F)(F)F)cn3)n2)C1 — remaining binding (FLT3; cell-free assay; competition with immobilised ligand; 1 µM): 100%
COc1ncc2cc3ccccc3nc2c1C#N — remaining binding (FLT3; cell-free assay; competition with immobilised ligand; 5 µM): 91%
C[C@H]1CCN(c2nccc(-c3cnn4ncccc34)n2)C1 — remaining binding (Receptor-type tyrosine-protein kinase FLT3 (FLT3, Homo sapiens, UniProt P36888, D835V); binding; 1 µM): 53%
O=c1nc(-c2ccccn2)sc2ccccc12 — remaining binding (FLT3 N841I; binding; competition with immobilised ligand; 1 µM): 74%
